Results taken from ChEMBL document CHEMBL1130336, “Polyanion inhibitors of human immunodeficiency virus and other viruses. 6. Micelle-like anti-HIV polyanionic compounds based on a carbohydrate core” (J Med Chem, 1997).

Tests used:
E6SM [1] = experiment: Concentration required to cause a microscopically detectable alteration of normal E6SM cell morphology; type: functional, cell-based; settings: Homo sapiens, read-out: IC50
Outline: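 Minimum cytotoxic concentration, read microscopically as the level that causes a detectable alteration of normal cell morphology.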

E6SM [2] = experiment: Concentration required to reduce herpes simplex virus-1TK( B2006) inducted cytopathicity by 50% (E6SM cells); type: functional, cell-based; settings: Homo sapiens
Outline: (§1)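 Virus was added in the presence of compound, and the cells were incubated until cytopathic effect was scored. The value is the concentration that reduces virus-induced CPE by 50%.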

E6SM [3] = experiment: Concentration required to reduce herpes simplex virus-1TK (KOS) inducted cytopathicity by 50% (E6SM cells); type: functional, cell-based; settings: Homo sapiens; outline: as §1
E6SM [4] = experiment: Concentration required to reduce herpes simplex virus-1TK (VMW1837) inducted cytopathicity by 50% (E6SM cells); type: functional, cell-based; settings: Homo sapiens; outline: as §1
E6SM [5] = experiment: Concentration required to reduce herpes simplex virus-2(G) inducted cytopathicity by 50% (E6SM cells); type: functional, cell-based; settings: Homo sapiens; outline: as §1
Vaccinia virus = experiment: Concentration required to reduce vaccinia virus-inducted cytopathicity by 50% (E6SM cells); type: functional, organism-based, Orthopoxvirus vaccinia
[6] = system: Human immunodeficiency virus 1; experiment: Concentration required to inhibit by 50% human immunodeficiency virus-1 induced syncytium formation upon coculturing persistently HIV-infected HUT-78 cells with MOLT-4 cells; type: functional, organism-based; settings: Human immunodeficiency virus 1, MOLT-4
Outline: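 MOLT-4 (clone 8) cells at 1 × 10^6 cells/mL, cocultured with an equal number of persistently infected HUT-78/HIV-1 or HUT-78/HIV-2 cells across a range of compound concentrations. Giant cells were counted under the microscope after 24 h of cocultivation. The value is the concentration giving 50% inhibition of syncytium formation.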

HEL [7] = experiment: Concentration required to inhibit HEL cell growth by 50%; type: functional, cell-based; settings: Homo sapiens
HEL [8] = experiment: Concentration required to reduce human cytomegalo virus(AD-169) inducted cytopathicity by 50% (HEL cells); type: functional, cell-based; outline: as §1
HEL [9] = experiment: Concentration required to reduce human cytomegalo virus(Davis) inducted cytopathicity by 50% (HEL cells); type: functional, cell-based; outline: as §1
HeLa [10] = experiment: Concentration required to cause a microscopically detectable alteration of normal Hela cell morphology; type: functional, cell-based; settings: Homo sapiens
HeLa [11] = experiment: Concentration required to reduce Coxsackie virus-inducted cytopathicity by 50% (HeLa cells); type: functional, cell-based; settings: Homo sapiens
HeLa [12] = experiment: Concentration required to reduce vesicular stomatitis virus-inducted cytopathicity by 50% (HeLa cells); type: functional, cell-based; settings: Homo sapiens
MT4 [13] = experiment: Concentration required to reduce the viability of uninfected MT-4 cells by 50%; type: functional; settings: Homo sapiens
Outline: (§2)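 Cytotoxicity in uninfected CEM-4 or MT-4 cells, measured as inhibition of cell growth. The value is the concentration that lowers viability by 50%.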

MT4 [14] = experiment: Concentration required to inhibit human immunodeficiency virus-2 induced cytopathicity in MT-4 cells by 50%; type: functional, cell-based
Outline: (§3)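 MT-4 cells infected with HIV-1 (strain HTLV-III_B/LAI) or HIV-2 (strain LAV_ROD). The end point is 50% inhibition of virus-induced cytopathicity.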

Vero [15] = experiment: Concentration required to cause a microscopically detectable alteration of normal Vero cell morphology; type: functional, cell-based; settings: Chlorocebus sabaeus
Vero [16] = experiment: Concentration required to reduce Coxsackie virus-inducted cytopathicity by 50% (Vero cells); type: functional, cell-based; settings: Chlorocebus sabaeus
Vero [17] = experiment: Concentration required to reduce Junin virus-inducted cytopathicity by 50% (Vero cells); type: functional, cell-based; settings: Chlorocebus sabaeus
Vero [18] = experiment: Concentration required to reduce Tacaribe virus-inducted cytopathicity by 50% (Vero cells); type: functional, cell-based; settings: Chlorocebus sabaeus
Vero [19] = experiment: Concentration required to reduce parainfluenza-3 virus-inducted cytopathicity by 50% (Vero cells); type: functional, cell-based; settings: Chlorocebus sabaeus
Vero [20] = experiment: Concentration required to reduce reovirus-1 inducted cytopathicity by 50% (Vero cells); type: functional, cell-based; settings: Chlorocebus sabaeus
Vero [21] = experiment: Concentration required to reduce sindbis virus-inducted cytopathicity by 50% (Vero cells); type: functional, cell-based; settings: Chlorocebus sabaeus
MT4 [22] = experiment: Concentration required to inhibit human immunodeficiency virus-1 induced cytopathicity in MT-4 cells by 50%; type: functional, cell-based; outline: as §3
[23] = system: Human immunodeficiency virus 2; experiment: Concentration required to inhibit by 50% human immunodeficiency virus-2 induced syncytium formation upon coculturing persistently HIV-infected HUT-78 cells with MOLT-4 cells; settings: HUT-78, MOLT-4
CEM-4 [24] = experiment: Concentration required to reduce the viability of uninfected CEM-4 cells by 50%; type: functional; settings: Homo sapiens; outline: as §2
CEM-4 [25] = experiment: Inhibitory concentration required to inhibit HIV-induced cytopathicity in CEM-4 cells by 50%; type: functional, cell-based; settings: Homo sapiens
Outline: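 CEM-4 cells infected with HIV-1 (strain HTLV-III_B/LAI). The end point is 50% inhibition of HIV-induced cytopathicity.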

E6SM [26] = experiment: Concentration required to reduce herpes simplex virus-1TK (F) inducted cytopathicity by 50% (E6SM cells); type: functional, cell-based; settings: Homo sapiens; outline: as §1
E6SM [27] = experiment: Concentration required to reduce herpes simplex virus-1TK (McIntyre) inducted cytopathicity by 50% (E6SM cells); type: functional, cell-based; settings: Homo sapiens; outline: as §1
E6SM [28] = experiment: Concentration required to reduce herpes simplex virus-2(196) inducted cytopathicity by 50% (E6SM cells); type: functional, cell-based; settings: Homo sapiens; outline: as §1
HeLa [29] = experiment: Concentration required to reduce polio-1 virus-inducted cytopathicity by 50% (HeLa cells); type: functional, cell-based; settings: Homo sapiens
Vero [30] = experiment: Concentration required to reduce forest virus-inducted cytopathicity by 50% (Vero cells); type: functional, cell-based; settings: Chlorocebus sabaeus
E6SM [31] = experiment: Concentration required to reduce herpes simplex virus-2(Lyons) inducted cytopathicity by 50% (E6SM cells); type: functional, cell-based; settings: Homo sapiens; outline: as §1

SMILES	minimum cytotoxic concentration (E6SM [1]) [µM]	IC50 (E6SM [2]) [µM]	IC50 (E6SM [3]) [µM]	IC50 (E6SM [4]) [µM]	IC50 (E6SM [5]) [µM]	IC50 [6] [µM]	IC50 (HEL [7]) [µM]	IC50 (HEL [8]) [µM]	IC50 (HEL [9]) [µM]	IC50 (HeLa [10]) [µM]	IC50 (HeLa [11]) [µM]	IC50 (HeLa [12]) [µM]	CC50 (MT4 [13]) [µM]	IC50 (MT4 [14]) [µM]	IC50 (Vero [15]) [µM]	IC50 (Vero [16]) [µM]	IC50 (Vero [17]) [µM]	IC50 (Vero [18]) [µM]	IC50 (Vero [19]) [µM]	IC50 (Vero [20]) [µM]	other results
O=C(O)CC(SCCCOC[C@H]1O[C@@H](O[C@H]2[C@H](OCCCSC(CC(=O)O)C(=O)O)[C@@H](OCCCSC(CC(=O)O)C(=O)O)[C@@H](OCCCSC(CC(=O)O)C(=O)O)O[C@@H]2COCCCSC(CC(=O)O)C(=O)O)[C@H](OCCCSC(CC(=O)O)C(=O)O)[C@@H](OCCCSC(CC(=O)O)C(=O)O)[C@@H]1OCCCSC(CC(=O)O)C(=O)O)C(=O)O (stereo partly drawn)	> 181	68	136	> 181	136	3.61	> 22	6.3	3.6	> 181	> 181	> 181	> 56.4	4.47	> 181	> 181	> 22	> 22	> 181	> 181	IC50 (Vaccinia virus; Orthopoxvirus vaccinia, E6SM): > 181 µM; IC50 (Vero [21]): > 181 µM; IC50 (MT4 [22]): 0.37 µM; IC50 [23]: 54.2 µM
CO[C@H]1O[C@H](COCCCSC(CC(=O)O)C(=O)O)[C@@H](OCCCSC(CC(=O)O)C(=O)O)[C@@H](OCCCSC(CC(=O)O)C(=O)O)[C@H]1OCCCSC(CC(=O)O)C(=O)O (stereo partly drawn)																					CC50 (CEM-4 [24]): > 265 µM; IC50 (CEM-4 [25]): 69 µM
O=S(=O)(O)CCSCCCOC[C@H]1O[C@@H](OCCCSCCS(=O)(=O)O)[C@H](OCCCSCCS(=O)(=O)O)[C@@H](OCCCSCCS(=O)(=O)O)[C@@H]1OCCCSCCS(=O)(=O)O	> 333	> 333	> 333	> 333	> 333	> 208	> 42	> 42	> 333	> 167	> 167	> 167	> 208	> 208	> 167	> 167	> 42	> 42	> 167	> 167	CC50 (CEM-4 [24]): > 83.3 µM; IC50 (CEM-4 [25]): > 83.3 µM; IC50 (E6SM [26]): > 333 µM; IC50 (E6SM [27]): > 333 µM; IC50 (E6SM [28]): > 333 µM; IC50 (Vaccinia virus; e6sm): > 167 µM; IC50 (HeLa [29]): > 167 µM; IC50 (Vero [30]): > 167 µM; IC50 (Vero [21]): > 167 µM; IC50 (E6SM [31]): > 42 µM; IC50 [23]: > 208 µM
O=C(O)CC(SCCCOC[C@H]1O[C@@H](O[C@H]2[C@H](OCCCSC(CC(=O)O)C(=O)O)[C@@H](OCCCSC(CC(=O)O)C(=O)O)C(OCCCSC(CC(=O)O)C(=O)O)O[C@@H]2COCCCSC(CC(=O)O)C(=O)O)[C@H](OCCCSC(CC(=O)O)C(=O)O)[C@@H](OCCCSC(CC(=O)O)C(=O)O)[C@@H]1OCCCSC(CC(=O)O)C(=O)O)C(=O)O (stereo partly drawn)	> 181	45	> 181	> 181	> 45	1.8	> 22	1.4	0.4	> 181	> 181	> 181	> 56.4	4.17	> 181	> 181	> 22	> 22	> 181	> 181	IC50 (Vaccinia virus; Orthopoxvirus vaccinia, E6SM): > 181 µM; IC50 (Vero [21]): > 181 µM; IC50 (MT4 [22]): 0.04 µM; IC50 [23]: 54.2 µM
O=C(O)CC(SCCCOC[C@H]1O[C@@](COCCCSC(CC(=O)O)C(=O)O)(O[C@H]2O[C@H](COCCCSC(CC(=O)O)C(=O)O)[C@@H](OCCCSC(CC(=O)O)C(=O)O)[C@H](OCCCSC(CC(=O)O)C(=O)O)[C@H]2OCCCSC(CC(=O)O)C(=O)O)[C@@H](OCCCSC(CC(=O)O)C(=O)O)[C@@H]1OCCCSC(CC(=O)O)C(=O)O)C(=O)O (stereo partly drawn)	> 181	> 181	> 181	> 181	> 181	22.6	> 22	> 22	> 22	> 90	> 90	> 90	> 113	2.89	> 90	> 90	> 22	> 22	> 90	> 90	CC50 (CEM-4 [24]): > 45.1 µM; IC50 (CEM-4 [25]): 3.02 µM; IC50 (E6SM [26]): > 181 µM; IC50 (E6SM [27]): > 181 µM; IC50 (E6SM [28]): > 181 µM; IC50 (Vaccinia virus; Orthopoxvirus vaccinia, E6SM): > 181 µM; IC50 (HeLa [29]): > 90 µM; IC50 (Vero [30]): > 90 µM; IC50 (Vero [21]): > 90 µM; IC50 (MT4 [22]): 0.18 µM; IC50 (E6SM [31]): > 135 µM; IC50 [23]: 22.6 µM
